Assay outcomes: PubChem, Columbia University Molecular Screening Center
INS promoter act = activators of insulin promoter-driven GFP, primary screen, imaging, TRM-6 cells, eGFP reporter, cell count; plate-scaled: unstimulated 0, stimulated control 100; activation, % at 2 µM; actives 0.81% (n = 130,000); AID 1296, 2008;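 active = activation at 2 µM above a set limit, confirmed on inspection of the cell images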;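 also: share of cells whose green reporter signal exceeds an intensity cutoff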
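material = TRM-6 human fetal islet cells, insulin promoter–eGFP reporter | input = 1,000 TRM-6 cells seeded per well | benchmarks = stimulated versus unstimulated wells as plate controls | measured by = automated fluorescence imaging of paraformaldehyde-fixed, Hoechst-counterstained cells, green channel | schedule = compound exposure 48 h, 37 °C | reagent = tamoxifen at 0.75 µM added at seeding for reporter induction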
Numbers stand for hits; – = inactive. This excerpt belongs to a sample that is enriched for hits.

SMILES | INS promoter act
O=C(CCc1nc2ccccc2[nH]c1=O)OCC(=O)c1ccc(Cl)cc1 | –
CN1c2cccc3cccc(c23)N(C)C1(C)C | –
COc1cc(C(c2sc3nc(C)nn3c2O)N2CCc3ccccc3C2)cc(OC)c1OC (configuration not stated) | –
CC(C)CN1C(=S)SC(C)(C)C1n1oc(=O)n(-c2ccc(Cl)cc2)c1=O (configuration not stated) | –
Cc1cccc(NCC(=O)N/N=C/c2cccc(Br)c2)c1 | –
Cn1c(=O)c2cn(-c3ccccc3)cc2n(C)c1=O | –
COc1ccc(/C(C)=N/OCC(=O)N=Nc2c(O)[nH]c3ccccc23)cc1 | –
COc1ccccc1CNC(=O)C1CCCN(S(C)(=O)=O)C1 (configuration not stated) | –
Cc1cccc(C)c1NC(=O)CC1SC2=NCCN2C1=O (configuration not stated) | –
Cn1cc([N+](=O)[O-])c(C(=O)NCc2ccco2)n1 | –
O=C(Nc1ccc(Cl)cn1)c1ccc(-c2cc(Cl)ccc2Cl)o1 | –
c1ccc(Oc2ccc(-c3ccnc4nc(N5CCOCC5)nn34)cc2)cc1 | –
NS(=O)(=O)c1ccc(CNC(=O)CSc2ccccc2)cc1 | –
CCOC(=O)C(C)Sc1ncc(OC)c(=O)[nH]1 (configuration not stated) | –
CC(Oc1ccc(Cl)cc1Cl)C(=O)NC1CCSC1=O (configuration not stated) | –
Cc1ccc(Nc2nc(Oc3ccc(=O)[nH]n3)nc(N(C)C)n2)cc1 | –
CC(=O)c1cnc2c(-c3ccc(Cl)cc3)cnn2c1C | 585
CCC(C)(C)NC(=O)C(c1cccn1C)N(C(=O)Cn1nnc2ccccc21)c1ccc(OC)cc1OC (configuration not stated) | –
CSc1ccccc1NC(=O)c1ccc(CN2CCOCC2)cc1 | 276
O=C(CN1C(=O)S/C(=C/C=C/c2ccccc2)C1=O)Nc1ccc(C(=O)O)cc1 | 550
N#CC1=C(N)C(C#N)(C#N)C(c2cccnc2)C2COCC=C12 (configuration not stated) | –
COc1ccc(CCNC(=O)CCC(=O)N2CCN(S(=O)(=O)c3ccc(Cl)cc3)CC2)cc1OC | –
CC(Oc1ccc(Cl)cc1Cl)c1ccn[nH]1 (configuration not stated) | 306
CC(C)(C)c1cc(C(=O)N2CCN(c3ncccn3)CC2)ccn1 | –
FC(F)(F)c1cccc(N2CCN(CC3CC4C=CC3C4)CC2)c1 (configuration not stated) | –
SMILES | INS promoter act
CCCOC(=O)C(=O)NNc1ccccc1 | –
CC1(C)C(=O)OC(/C=C\c2ccccc2)C(C)(C)C1=O (configuration not stated) | –
COc1ccccc1-n1c(COc2ccccc2-c2ccccc2)nnc1SCC(=O)c1c(N)n(C)c(=O)n(C)c1=O | –
CCOC(=O)CNC(=O)C1c2cc(OC)c(OC)cc2C(=O)N(C)C1c1ccccc1F (configuration not stated) | –
O=C(NCc1ccccc1)c1ccccc1CO | –
N#CCC(=N)N1CCN(c2ccccc2Cl)CC1 | 177
COP(=O)(OC)c1nc(-c2ccccc2)oc1N1CCOCC1 | –
C=CCN1C=CC(=C/C=C(/C#N)C(=O)OCC)C=C1 | 163
C/C(CS(=O)(=O)c1ccccc1)=N\O | 229
CC(CCc1ccccc1)NC(=O)COC(=O)c1cc(NS(=O)(=O)c2ccc(Cl)c([N+](=O)[O-])c2)ccc1O (configuration not stated) | –
O=C(NCCSCc1ccco1)Nc1ccccc1 | –
COC(=O)c1cc(Br)c(=O)n(-c2ccccc2F)c1 | –
COCCNC(=O)c1cn(C)c2ccccc2c1=O | –
COc1cc(C2C(C#N)=C(N)OC3=C2C(=O)CC(C)(C)C3)ccc1OC(=O)N1CCOCC1 (configuration not stated) | 600.0
Cc1cc(C(=O)COC(=O)Cc2n[nH]c(=O)c3ccccc23)c(C)n1-c1ccc2c(c1)OCCO2 | –
Cc1cc(OCC(=O)N2CCOCC2)cc2oc(=O)c3ccccc3c12 | 424
O=C(CN1C(=O)c2cccc3cccc1c23)N1CCN(Cc2ccc3c(c2)OCO3)CC1 | 500
COC(=O)C1=C(C)N(CCc2c[nH]c3ccccc23)C(=O)/C1=C\N(C)C | 409
Cc1ccc(-c2nnn(CC(=O)N(c3ccccc3)C(C(=O)NC(C)(C)C)c3cccs3)n2)o1 (configuration not stated) | –
O=C(CSCc1ccc(Cl)cc1)NCC1CCCO1 (configuration not stated) | –
CN(C)c1nc(Nc2ccccc2)nc(Oc2ccc(=O)[nH]n2)n1 | –
CCc1ccc(Nc2nc(N)nc(CSc3nnnn3-c3ccccc3)n2)cc1 | –
COc1ccc(C=C(C(C)=O)C(C)=O)cc1OC | –
N#C/C(=C\c1ccc(OC(=O)c2ccc(Br)s2)cc1)c1nc2ccccc2[nH]1 | –
COc1ccc(-c2sc(NC(C)=O)nc2-c2ccccc2)cc1 | –
SMILES | INS promoter act
CCN1C(=O)/C(=C/C=C2/Sc3ccc4ccccc4c3N2CCO)SC1=S | –
Fc1ccccc1Nc1nc(NCc2ccco2)nc(N2CCOCC2)n1 | –
CC(c1ccc(C(C)(C)C)cc1)S(=O)CC(O)CO (configuration not stated) | –
O=C(CN1CCOCC1)Nc1ccc(S(=O)(=O)NC2CCCCC2)cc1 | 200
CC1=NNC(=O)C1CC(=O)N/N=C(/C)c1cccc([N+](=O)[O-])c1 (configuration not stated) | –
CS(=O)(=O)c1ccc(Cl)c(NC(=O)CCc2ccccc2)c1 | –
COc1ccc(OC)c(CN(CCCN2CCOCC2)C(=O)Nc2ccccc2)c1 | –
CC1CCN(S(=O)C23CC4CC(CC(C4)C2)C3)CC1 (configuration not stated) | –
CCCC(=O)Nc1ccc(Cl)c(NC(=O)c2cccnc2Cl)c1 | –
CCOC(=O)c1ccc2c(c1)N(CC)/C(=C\C=C1/SC(=S)N(CC)C1=O)N2CC | –
O=C(CSc1nnc(Cn2c(=O)sc3ccccc32)n1-c1ccccc1)N1CCCCCC1 | –
O=C(COCc1nc2ccccc2c(=O)[nH]1)NCC1CCCCC1 | 486
COc1ccc(-c2c(C)nn(-c3ccccc3)c2N)cc1 | –
COC(=O)c1cn(NC(=O)c2cccc(F)c2)c(=O)c2ccccc12 | –
CCOC(=O)COc1ccc2c3c(c(=O)oc2c1C)CCC3 | 519
O=C(CSc1n[nH]c(-c2ccccc2)n1)Nc1ncc(Br)cc1Br | –
CCOc1ccccc1NC(=S)NC1CCCCC1 | –
CCOC(=O)C1CCCN(C(=O)c2cccs2)C1 (configuration not stated) | –
CCOc1ccccc1C(=O)n1nc(C)cc1C | –
O=C(NCc1cccnc1)c1cc(-c2ccccc2)on1 | –
CCP(=O)(c1ccccc1)C(C)(C)O (configuration not stated) | –
CC(C)=CCC(C)(C)C1OCCN1C(=O)Nc1ccccc1 (configuration not stated) | –
O=C(NCCCn1ccnc1)C(=O)Nc1ccccc1 | –
O=S(=O)(c1ccc(NCc2ccc(F)cc2)nc1)N1CCCC1 | –
COc1ccc(Cl)cc1NC(=O)c1ccco1 | –
SMILES | INS promoter act
Cc1cccc2cc(C#N)c(SCC(=O)NCc3cccs3)nc12 | –
C=CCOc1c(CNc2cccc(C(=O)O)c2)cccc1OCC | –
O=C1OC(N2CCN(C/C=C/c3ccccc3)CC2)c2ccccc21 (configuration not stated) | –
COc1ccc(N(C(C)=O)S(=O)(=O)c2cccs2)cc1 | 506
CC1(C)CN(c2cccc(C#N)c2)C1=O | –
CCN(CC(=O)NC(=O)NC1CCCCC1)Cc1nc2ccccc2c(=O)[nH]1 | –
